Assay results: ChEMBL document CHEMBL1147718, “Design, synthesis, antibacterial, and QSAR studies of myristic acid derivatives” (2006)
In brackets after ≈: the same amount, converted by molar mass.

Tests used:
Assay type in all cases: functional
Conditions in all cases: read-out: -Log MIC (converted)
Micrococcus luteus = test: Antibacterial activity against Micrococcus luteus
How it was run: (§1)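 Serial dilution MIC in double strength nutrient broth-IP against S. aureus, M. luteus and E. coli. Derivatives dissolved in DMSO as […] stock. Activity reported as −log MIC.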

Staphylococcus aureus = test: Antibacterial activity against Staphylococcus aureus; how it was run: as §1
Escherichia coli = test: Antibacterial activity against Escherichia coli; how it was run: as §1

CCCCCCCCCCCCCC(=O)N(CC)CC
MIC (Micrococcus luteus): 2140 µM (≈ 606 µg/mL)
MIC (Staphylococcus aureus): 2630 µM (≈ 746 µg/mL)
MIC (Escherichia coli): 2240 µM (≈ 635 µg/mL)

CCCCCCCCCCCCCC(=O)Nc1ccc([N+](=O)[O-])cc1
MIC (Micrococcus luteus): 1740 µM (≈ 606 µg/mL)
MIC (Staphylococcus aureus): 1380 µM (≈ 481 µg/mL)
MIC (Escherichia coli): 2750 µM (≈ 960 µg/mL)

CCCCCCCCCCCCCC(=O)Nc1cccc([N+](=O)[O-])c1
MIC (Micrococcus luteus): 3470 µM (≈ 1210 µg/mL)
MIC (Staphylococcus aureus): 2750 µM (≈ 960 µg/mL)
MIC (Escherichia coli): 2750 µM (≈ 960 µg/mL)

CCCCCCCCCCCCCC(=O)Nc1ccccc1
MIC (Micrococcus luteus): 1950 µM (≈ 592 µg/mL)
MIC (Staphylococcus aureus): 1950 µM (≈ 592 µg/mL)
MIC (Escherichia coli): 3160 µM (≈ 960 µg/mL)

CCCCCCCCCCCCCC(=O)Nc1cccc(Cl)c1
MIC (Micrococcus luteus): 1170 µM (≈ 397 µg/mL)
MIC (Staphylococcus aureus): 1480 µM (≈ 500 µg/mL)
MIC (Escherichia coli): 2690 µM (≈ 910 µg/mL)

CCCCCCCCCCCCCC(=O)Nc1ccc(Cl)cc1
MIC (Micrococcus luteus): 1480 µM (≈ 500 µg/mL)
MIC (Staphylococcus aureus): 1480 µM (≈ 500 µg/mL)
MIC (Escherichia coli): 2690 µM (≈ 910 µg/mL)

CCCCCCCCCCCCCC(=O)Nc1ccc(OC)cc1
MIC (Micrococcus luteus): 1780 µM (≈ 593 µg/mL)
MIC (Staphylococcus aureus): 1510 µM (≈ 505 µg/mL)
MIC (Escherichia coli): 2400 µM (≈ 800 µg/mL)

CCCCCCCCCCCCCC(=O)Nc1ccccc1OC
MIC (Micrococcus luteus): 1780 µM (≈ 593 µg/mL)
MIC (Staphylococcus aureus): 1510 µM (≈ 505 µg/mL)
MIC (Escherichia coli): 2400 µM (≈ 800 µg/mL)

CCCCCCCCCCCCCC(=O)NCCCC
MIC (Micrococcus luteus): 2450 µM (≈ 696 µg/mL)
MIC (Staphylococcus aureus): 2140 µM (≈ 606 µg/mL)
MIC (Escherichia coli): 3550 µM (≈ 1010 µg/mL)

CCCCCCCCCCCCCC(=O)NCCC
MIC (Micrococcus luteus): 2570 µM (≈ 693 µg/mL)
MIC (Staphylococcus aureus): 2570 µM (≈ 693 µg/mL)
MIC (Escherichia coli): 3720 µM (≈ 1000 µg/mL)

CCCCCCCCCCCCCC(=O)Nc1ccccc1[N+](=O)[O-]
MIC (Micrococcus luteus): 1740 µM (≈ 606 µg/mL)
MIC (Staphylococcus aureus): 1380 µM (≈ 481 µg/mL)
MIC (Escherichia coli): 3470 µM (≈ 1210 µg/mL)

CCCCCCCCCCCCCC(=O)Nc1ccccc1Cl
MIC (Micrococcus luteus): 1780 µM (≈ 601 µg/mL)
MIC (Staphylococcus aureus): 1480 µM (≈ 500 µg/mL)
MIC (Escherichia coli): 2690 µM (≈ 910 µg/mL)

CCCCCCCCCCCCCC(=O)OCc1ccccc1 [BENZYL TETRADECANOATE]
MIC (Micrococcus luteus): 1860 µM (≈ 593 µg/mL)
MIC (Staphylococcus aureus): 1580 µM (≈ 505 µg/mL)
MIC (Escherichia coli): 2510 µM (≈ 800 µg/mL)

CCCCCCCCCCCCCC(=O)OCCCC [BUTYL TETRADECANOATE]
MIC (Micrococcus luteus): 4370 µM (≈ 1240 µg/mL)
MIC (Staphylococcus aureus): 2630 µM (≈ 748 µg/mL)
MIC (Escherichia coli): 3550 µM (≈ 1010 µg/mL)

O=C(O)c1cn(C2CC2)c2cc(N3CCNCC3)c(F)cc2c1=O [CIPROFLOXACIN]
MIC (Micrococcus luteus): 468 µM (≈ 155 µg/mL)
MIC (Staphylococcus aureus): 468 µM (≈ 155 µg/mL)
MIC (Escherichia coli): 468 µM (≈ 155 µg/mL)

CCCCCCCCCCCCCC(=O)OCC [ETHYL TETRADECANOATE]
MIC (Micrococcus luteus): 2450 µM (≈ 629 µg/mL)
MIC (Staphylococcus aureus): 3890 µM (≈ 998 µg/mL)
MIC (Escherichia coli): 2450 µM (≈ 629 µg/mL)

CCCCCCCCCCCCCC(=O)OCCCCCCC [HEPTYL TETRADECANOATE]
MIC (Micrococcus luteus): 1510 µM (≈ 494 µg/mL)
MIC (Staphylococcus aureus): 1230 µM (≈ 402 µg/mL)
MIC (Escherichia coli): 2450 µM (≈ 802 µg/mL)

CCCCCCCCCCCCCC(=O)OCCCCCC [HEXYL TETRADECANOATE]
MIC (Micrococcus luteus): 1290 µM (≈ 403 µg/mL)
MIC (Staphylococcus aureus): 1580 µM (≈ 495 µg/mL)
MIC (Escherichia coli): 2570 µM (≈ 803 µg/mL)

CCCCCCCCCCCCCC(=O)OCC(C)C [ISOBUTYL TETRADECANOATE]
MIC (Micrococcus luteus): 1740 µM (≈ 494 µg/mL)
MIC (Staphylococcus aureus): 1740 µM (≈ 494 µg/mL)
MIC (Escherichia coli): 3160 µM (≈ 900 µg/mL)

CCCCCCCCCCCCCC(=O)OCCC(C)C [ISOPENTYL TETRADECANOATE]
MIC (Micrococcus luteus): 2000 µM (≈ 596 µg/mL)
MIC (Staphylococcus aureus): 1660 µM (≈ 495 µg/mL)
MIC (Escherichia coli): 3020 µM (≈ 901 µg/mL)

CCCCCCCCCCCCCC(=O)OC(C)C [ISOPROPYL MYRISTATE]
MIC (Micrococcus luteus): 2240 µM (≈ 605 µg/mL)
MIC (Staphylococcus aureus): 2240 µM (≈ 605 µg/mL)
MIC (Escherichia coli): 3720 µM (≈ 1000 µg/mL)

CCCCCCCCCCCCCC(=O)OC [METHYL TETRADECANOATE]
MIC (Micrococcus luteus): 5130 µM (≈ 1240 µg/mL)
MIC (Staphylococcus aureus): 4170 µM (≈ 1010 µg/mL)
MIC (Escherichia coli): 4170 µM (≈ 1010 µg/mL)

CCCCCCCCCCCCCC(=O)O [MYRISTIC ACID]
MIC (Micrococcus luteus): 3310 µM (≈ 756 µg/mL)
MIC (Staphylococcus aureus): 3310 µM (≈ 756 µg/mL)
MIC (Escherichia coli): 5500 µM (≈ 1260 µg/mL)

CCCCCCCCCCCCCC(=O)OCCCCCCCC [OCTYL TETRADECANOATE]
MIC (Micrococcus luteus): 1170 µM (≈ 400 µg/mL)
MIC (Staphylococcus aureus): 1170 µM (≈ 400 µg/mL)
MIC (Escherichia coli): 2340 µM (≈ 798 µg/mL)

CCCCCCCCCCCCCC(=O)OCCCCC [PENTYL TETRADECANOATE]
MIC (Micrococcus luteus): 2000 µM (≈ 596 µg/mL)
MIC (Staphylococcus aureus): 2000 µM (≈ 596 µg/mL)
MIC (Escherichia coli): 3020 µM (≈ 901 µg/mL)

CCCCCCCCCCCCCC(=O)OCCC [PROPYL TETRADECANOATE]
MIC (Micrococcus luteus): 2340 µM (≈ 634 µg/mL)
MIC (Staphylococcus aureus): 2340 µM (≈ 634 µg/mL)
MIC (Escherichia coli): 4570 µM (≈ 1240 µg/mL)

CCCCCCCCCCCCCC(N)=O [TETRADECANAMIDE]
MIC (Micrococcus luteus): 5130 µM (≈ 1170 µg/mL)
MIC (Staphylococcus aureus): 2570 µM (≈ 584 µg/mL)
MIC (Escherichia coli): 3090 µM (≈ 703 µg/mL)

CCCCCCCCCCCCCC(=O)NN [TETRADECANEHYDRAZIDE]
MIC (Micrococcus luteus): 5130 µM (≈ 1240 µg/mL)
MIC (Staphylococcus aureus): 4170 µM (≈ 1010 µg/mL)
MIC (Escherichia coli): 4170 µM (≈ 1010 µg/mL)
